≈ marks a conversion by molar mass, not a printed value. Calls of active or inactive are those of the source. No cut-off for these calls is given here.
Experiments:
[1] = tested on: Liver microsome; test: Drug metabolism in human liver microsomes assessed as ethyl 2-Methyl-5-(3-(piperidin-1-yl)propoxy)-1H-indole-3-carboxylate formation at 10 uM preincubated for 5 mins followed by NADPH addition measured after 30 mins by HPLC-MS/MS analysis; format: ADME; conditions: 0.5 h
Outline: (§1)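 Human liver microsomes at 0.5 mg protein/ml in 100 mM potassium phosphate pH 7.4. Substrate at 10 µM final, pre-incubated 5 min at 37 °C with shaking, then started with 1 mM NADPH. Quenched at 0 and 30 min with cold acetonitrile containing labetalol internal standard. Spun 12000 g, 5 min, 4 °C; supernatant analysed by UHPLC C18 HPLC-MS/MS.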

[2] = tested on: Staphylococcus aureus; test: Antimicrobial activity against Staphylococcus aureus 1199B by microdilution method; format: functional
Outline: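 MIC by broth microdilution following CLSI guidelines against S. aureus SA-1199B, a strain that overexpresses norA. Run on compounds giving at least 80% EtBr efflux inhibition and on selected weaker ones.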

[3] = Solubility of the compound in D2O solution at 25 degC by 1H NMR analysis; format: physicochemical
Outline: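 1H NMR in D2O at 25 °C with TSP internal standard, following a literature procedure.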

[4] = Metabolic stability in human liver microsomes assessed as compound remaining after at 10 uM preincubated for 5 mins followed by NADPH addition measured after 30 mins by HPLC-MS/MS analysis; format: ADME; conditions: read-out: Stability; outline: as §1
[5] = target: T1, Quinolone resistance protein NorA (Staphylococcus aureus) (UniProt P0A0J7); test: Inhibition of NorA efflux pump in Staphylococcus aureus 1199B assessed as reduction in EtBr efflux at 50 uM incubated for 20 mins measured for 5 mins by real-time fluorometric analysis
T1 sequence (whole entry): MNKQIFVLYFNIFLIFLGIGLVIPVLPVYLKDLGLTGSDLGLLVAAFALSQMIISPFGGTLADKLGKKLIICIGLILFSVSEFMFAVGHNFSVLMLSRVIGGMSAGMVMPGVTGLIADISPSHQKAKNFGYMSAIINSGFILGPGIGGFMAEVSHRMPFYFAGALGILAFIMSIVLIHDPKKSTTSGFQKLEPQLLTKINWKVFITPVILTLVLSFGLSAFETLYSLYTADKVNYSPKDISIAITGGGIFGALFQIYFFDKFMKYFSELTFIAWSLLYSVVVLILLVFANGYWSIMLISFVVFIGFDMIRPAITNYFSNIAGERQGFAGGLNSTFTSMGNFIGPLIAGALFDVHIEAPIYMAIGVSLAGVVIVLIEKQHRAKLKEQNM
Outline: (§2)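 SA-1199B (norA-overexpressing) grown overnight in cation-supplemented Mueller-Hinton broth, diluted 25-fold and grown at 35 °C to OD600 0.7–0.8. Loaded with EtBr 25 µM plus CCCP 100 µM (final), then resuspended in fresh broth. Fluorescence read at ex 485/em 645 nm for 5 min, ± compound. Efflux inhibition in % relative to untreated cells; screened at 50 µM. IC50 from concentration series; triplicate, two technical replicates each.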

[6] = target: T2, Quinolone resistance protein NorA (Staphylococcus aureus, UniProt P0A0J7); test: Inhibition of NorA efflux pump in Staphylococcus aureus 1199B assessed as reduction in EtBr efflux incubated for 20 mins measured for 5 mins by real-time fluorometric analysis; outline: as §2
T2 sequence (P0A0J7 whole entry): T1 sequence (whole entry)

[7] = tested on: Liver microsome; test: Drug metabolism in human liver microsomes assessed as 1-Benzyl-2-methyl-5-(3-(piperidin-1-yl)propoxy)-1H-indole-3-carboxylic acid formation at 10 uM preincubated for 5 mins followed by NADPH addition measured after 30 mins by HPLC-MS/MS analysis; format: ADME; conditions: 0.5 h; outline: as §1
[8] = target: T1, Quinolone resistance protein NorA (Staphylococcus aureus); test: Inhibition of NorA efflux pump in Staphylococcus aureus 1199 assessed as potentiation of ciprofloxacin-mediated antibacterial activity
[9] = tested on: Liver microsome; test: Drug metabolism in human liver microsomes assessed as 1-benzyl-2-methyl-5-(3-(piperazin-1-yl)propoxy)-1H-indole-3-carboxylic acid formation at 10 uM preincubated for 5 mins followed by NADPH addition measured after 30 mins by HPLC-MS/MS analysis; format: ADME; conditions: 0.5 h; outline: as §1
[10] = tested on: Staphylococcus aureus; test: Inhibition of NorA efflux pump A116E GrlA mutant in Staphylococcus aureus 1199B assessed as potentiation of ciprofloxacin-mediated antibacterial activity at 3.13 ug/ml relative to control
[11] = tested on: Liver microsome; test: Drug metabolism in human liver microsomes assessed as ethyl 2-methyl-5-(3-(piperazin-1-yl)propoxy)-1H-indole-3-carboxylate formation at 10 uM preincubated for 5 mins followed by NADPH addition measured after 30 mins by HPLC-MS/MS analysis; format: ADME; conditions: 0.5 h; outline: as §1
[12] = tested on: Liver microsome; test: Drug metabolism in human liver microsomes assessed as ethyl 1-(2-hydroxybenzyl)-2-methyl-5-(3-(piperidin-1-yl)propoxy)-1H-indole-3-carboxylate formation at 10 uM preincubated for 5 mins followed by NADPH addition measured after 30 mins by HPLC-MS/MS analysis; format: ADME; conditions: 0.5 h; outline: as §1
[13] = tested on: Liver microsome; test: Drug metabolism in human liver microsomes assessed as N-dealkylated M-90 formation at 10 uM preincubated for 5 mins followed by NADPH addition measured after 30 mins by HPLC-MS/MS analysis; format: ADME; conditions: 0.5 h; outline: as §1
[14] = tested on: Liver microsome; test: Drug metabolism in human liver microsomes assessed as N-dealkylated M-68 formation at 10 uM preincubated for 5 mins followed by NADPH addition measured after 30 mins by HPLC-MS/MS analysis; format: ADME; conditions: 0.5 h; outline: as §1
[15] = tested on: Liver microsome; test: Drug metabolism in human liver microsomes assessed as ethyl 2-methyl-5-(2-(piperazin-1-yl)ethoxy)-1H-indole-3-carboxylate formation at 10 uM preincubated for 5 mins followed by NADPH addition measured after 30 mins by HPLC-MS/MS analysis; format: ADME; conditions: 0.5 h; outline: as §1
[16] = tested on: Liver microsome; test: Drug metabolism in human liver microsomes assessed as 1-benzyl-2-methyl-5-(2-(piperazin-1-yl)ethoxy)-1H-indole-3-carboxylic acid formation at 10 uM preincubated for 5 mins followed by NADPH addition measured after 30 mins by HPLC-MS/MS analysis; format: ADME; conditions: 0.5 h; outline: as §1
[17] = tested on: Liver microsome; test: Drug metabolism in human liver microsomes assessed as 5-(3-aminopropoxy)-1-benzyl-2-methyl-1H-indole-3-carboxylic acid formation at 10 uM preincubated for 5 mins followed by NADPH addition measured after 30 mins by HPLC-MS/MS analysis; format: ADME; conditions: 0.5 h; outline: as §1
[18] = tested on: Liver microsome; test: Drug metabolism in human liver microsomes assessed as ethyl 5-(3-aminopropoxy)-2-methyl-1H-indole-3-carboxylate formation at 10 uM preincubated for 5 mins followed by NADPH addition measured after 30 mins by HPLC-MS/MS analysis; format: ADME; conditions: 0.5 h; outline: as §1

CCOC(=O)c1c(C)n(Cc2ccccc2)c2ccc(OCCCN3CCCCC3)cc12
Drug metabolism [1]: metabolite_detected
MIC [2]: > 100 µg/mL
solubility [3]: 23 µM (≈ 10 µg/mL)
remaining at 0.5 h, 10 µM [4]: 76%
inhibition [5]: 98.5%
IC50 [6]: 6 µM
Drug metabolism [7]: metabolite_detected

CCOC(=O)c1c(C)n(Cc2ccccc2)c2ccc(OCCCN3CCNCC3)cc12
inhibition [8]: inactive
Drug metabolism [9]: metabolite_detected
fold change (FC) [10]: 4
MIC [2]: 100 µg/mL (≈ 230 µM)
solubility [3]: 20 µM (≈ 8.71 µg/mL)
Drug metabolism [11]: metabolite_detected
remaining at 0.5 h, 10 µM [4]: 82%
inhibition [5]: 100%
IC50 [6]: 12.5 µM

CCOC(=O)c1c(C)n(Cc2ccccc2OC)c2ccc(OCCCN3CCCCC3)cc12
Drug metabolism [1]: metabolite_detected
Drug metabolism [12]: metabolite_detected
MIC [2]: > 100 µg/mL
solubility [3]: 25 µM (≈ 11.6 µg/mL)
remaining at 0.5 h, 10 µM [4]: 66%
inhibition [5]: 87.9%
IC50 [6]: 5 µM

CCOC(=O)c1c(C)n(Cc2ccccc2)c2ccc(OCC(F)CN3CCCCC3)cc12 (stereo not drawn)
Drug metabolism [13]: metabolite_detected
MIC [2]: > 100 µg/mL
solubility [3]: 20 µM (≈ 9.05 µg/mL)
remaining at 0.5 h, 10 µM [4]: 52%
inhibition [5]: 96.7%
Drug metabolism [14]: metabolite_detected
IC50 [6]: 5.1 µM

CCOC(=O)c1c(C)n(Cc2ccccc2)c2ccc(OCCN3CCNCC3)cc12
inhibition [8]: inactive
fold change (FC) [10]: 4
MIC [2]: > 100 µg/mL
solubility [3]: 190 µM (≈ 80.1 µg/mL)
remaining at 0.5 h, 10 µM [4]: 72%
inhibition [5]: 99.2%
Drug metabolism [15]: metabolite_detected
Drug metabolism [16]: metabolite_detected
IC50 [6]: 15.5 µM

CCOC(=O)c1c(C)n(Cc2ccccc2)c2ccc(OCCCN)cc12
inhibition [8]: inactive
fold change (FC) [10]: 4
MIC [2]: > 100 µg/mL
solubility [3]: 17 µM (≈ 6.23 µg/mL)
remaining at 0.5 h, 10 µM [4]: 87%
inhibition [5]: 100%
Drug metabolism [17]: metabolite_detected
IC50 [6]: 12.5 µM
Drug metabolism [18]: metabolite_detected
